The experiment concerns the target Tubulin (Homo sapiens) (UniProt P68371+Q9H4B7+P0DPH7+P68366+Q13509+Q71U36+P04350+Q3ZCM7+P07437+P68363+Q9BQE3+Q6PEY2+Q13885+Q9BVA1+Q9BUF5). Put plainly: Inhibition of [3H]colchicine binding to tubulin (unknown origin) at 1 uM incubated for 10 mins relative to control. The format is protein-complex assay. A digest of the protocol:
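Tubulin at 1.0 μM mixed with 5.0 μM [3H]colchicine and inhibitor at 1.0 μM, incubated 10 min at 37 °C.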

With `COc1cc(C(=O)c2cn(-c3ccccn3)cc2-c2ccco2)cc(OC)c1OC`, the inhibition was determined as 66%. To `COc1cc(C(=O)c2cn(-c3ccccn3)cc2-c2ccccc2)cc(OC)c1OC` belongs 69%.

The inhibition is the relative decrease from the control value, in per cent. Low values mean little suppression, high ones strong suppression.

Values taken from ChEMBL document CHEMBL5236592, “Induction of Ferroptosis in Glioblastoma and Ovarian Cancers by a New Pyrrole Tubulin Assembly Inhibitor” (J Med Chem, 2022).
